High-throughput results as filed in PubChem.
CHOP UPR activ = activators of apoptotic arm of unfolded protein response (CHOP); CHO-CHOP luciferase reporter, UPR activation, luminescence; percent of tunicamycin response over DMSO baseline; hit rate 0.34% among 330,000; AID 449763; activation, % at 10 µM;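 active = at 10 µM dose, activation of 40% or more, normalized to positive control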
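Assay system: CHO-CHOP cells, stable luciferase reporter of PERK-eIF2a-CHOP signalling / Buffer or medium: F12 plus 10% serum / Compound dosing: one dose, 10 µM in 0.5% DMSO / Times: 6 h compound treatment, 37 °C / Technique: luciferase luminescence / Read-out: % reporter activation, DMSO baseline versus tunicamycin full activation / Benchmarks: tunicamycin and DMSO controls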
UCH37 DUB inh = inhibitors of human deubiquitinating enzyme UCH37 | hit rate 0.33% among 330,000 | purified proteasome/UCH37, Ub-AMC cleavage fluorescence | inhibition, % (test concentration not listed);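 active = mean inhibition over replicate wells above about 20%, limit read from the data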
Target sequence (Q9Y5K5 whole entry, looked up): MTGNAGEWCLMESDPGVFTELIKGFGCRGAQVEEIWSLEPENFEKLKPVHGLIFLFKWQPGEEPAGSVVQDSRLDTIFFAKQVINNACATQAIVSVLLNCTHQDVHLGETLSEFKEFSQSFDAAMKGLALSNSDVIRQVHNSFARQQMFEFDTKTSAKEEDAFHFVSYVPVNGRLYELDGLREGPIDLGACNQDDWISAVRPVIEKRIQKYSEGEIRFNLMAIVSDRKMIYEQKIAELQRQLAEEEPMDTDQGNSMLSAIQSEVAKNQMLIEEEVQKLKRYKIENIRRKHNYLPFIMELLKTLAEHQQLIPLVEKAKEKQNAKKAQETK
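Assay system: Proteasome-bound UCH37. Buffer or medium: pH 7.4 Tris-HCl (50 mM) with ovalbumin, ATP-MgCl2, DTT. Incubation: 30 min preincubation with enzyme, 25 min cleavage at room temperature. Measured by: fluorescence, ex 355 nm, em 460 nm. Read-out basis: percent inhibition. Control set: wells without proteasome as full block, compound-free enzyme plus substrate as uninhibited.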
XBP1 UPR activ = activators of adaptive arm of unfolded protein response (XBP1) | CHO-XBP1 luciferase reporter, IRE1-XBP1 UPR activation, luminescence; percent of tunicamycin response, DMSO as zero | activation, % at 20 µM | hit rate 0.33% among 330,000 | AID 463104;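 active = versus positive control, 20 µM dose yields 30% or more activation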
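Material: CHO cell line with stable XBP1 luciferase reporter; buffer or medium: F12 medium containing 10% fetal bovine serum; compound: single point, 20 µM final compound, 1% DMSO; incubation: 6 h treatment, 37 °C; measured by: glow luminescence from Steady-Glo reagent; evaluation: activation, % of tunicamycin; control set: tunicamycin high, DMSO low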
CTSL1 counter = blocks F. hepatica cathepsin L1 in PFM18AAP counter-screen; recombinant F. hepatica cathepsin L1, Z-Leu-Arg-MCA fluorescence; hit rate 0.49% among 300,000; inhibition, % at 5.96 µM; AID 1906;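 active = inhibition above the mean of all tested compounds plus 3 SD, set per screening campaign, cut at about 17% in these data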
CHOP inhibitor = CHOP inhibition in unfolded protein response | CHO-K1 CHOP-promoter luciferase, tunicamycin-induced, 15-18 h | inhibition, % at 10 µM | hit rate 3.8% among 220,000;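 active = compounds that reduced the stress-induced luciferase reporter signal by more than about 70% of percent inhibition, limit read from the data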
CHOP confirm = confirmation of CHOP induction inhibitors; shares compounds with CHOP inhibitor; CHO-CHOP promoter luciferase reporter, tunicamycin-induced, luminescence; inhibition, % at 10 µM; hit rate 45% among 2,100;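 active = mean of three repeat readings of reporter signal inhibition above a set limit, cut at about 70% in these data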
Hits are given with their value; – = inactive; · = not tested or not shown. The sample as a whole holds a higher share of hits than the screen did.

SMILES	CHOP UPR activ	UCH37 DUB inh	XBP1 UPR activ	CTSL1 counter	CHOP inhibitor	CHOP confirm
COc1cc(/C=C(/C#N)c2nc3ccccc3c(=O)[nH]2)ccc1O	–	–	–	–	102	112
CC(/C=N/Nc1nnc2c(n1)[nH]c1ccccc12)=C\c1ccco1	–	·	–	–	107.1	–
Cc1ccc(NC(=O)CCC(=O)OCCCC(F)(F)C(F)(F)F)cc1	–	–	–	–	–	·
O=C(NC(=S)NNC(=O)c1cccs1)c1ccccc1	–	–	–	–	·	·
COc1ccc(C=NNC(=O)c2ccn[nH]2)cc1CN1CCOCC1	·	–	·	·	·	·
CCN(CCO)c1ncnc2c1sc1nc(CC(C)C)c3c(c12)CC(C)(C)OC3	–	–	–	–	106	92
Cc1cc(Cl)n2c(nc3ccccc32)c1C#N	·	–	·	·	108	133
COc1ccccc1NC(=O)Cn1nnc(-c2ccccc2NC(=O)c2ccco2)n1	–	–	–	–	–	·
CCOc1ccc(C(=O)Nc2nnc(NC(=S)Nc3ccccc3)s2)cc1	–	·	–	–	–	·
CC(/C=C/c1ccco1)=NNC(=O)c1ccccc1Cl	·	–	·	·	·	·
COc1cc(OC)c(OC)cc1/C=N/Nc1ncnc2c1[nH]c1ccccc12	–	·	–	–	104	72
Cc1cccc2c1NC(=O)/C2=C\C(=O)c1cccs1	–	–	–	–	110.2	–
CC(C)Nc1oc(-c2cccc3ccccc23)nc1C#N	–	–	–	–	100	–
CS(=O)(=O)c1ccccc1-c1nc(-c2cc(C(F)(F)F)cc(C(F)(F)F)c2)no1	–	–	–	–	–	·
CCCOC(=O)CSc1nnc(-c2ccc(Cl)cc2Cl)o1	–	–	–	–	98	–
C=CCn1c(SCC(=O)Nc2sccc2C(N)=O)nc2ccccc2c1=O	–	–	–	–	–	·
CCCC(=O)Nc1cccc(-c2nc3cc(C)c(C)cc3o2)c1	–	–	–	–	105.2	–
COc1cc(C=NNC(=O)c2cccc(C(=O)NN=Cc3ccc(O)c(OC)c3)n2)ccc1O	·	–	·	·	·	·
Oc1c(Cl)cc(Cl)cc1CNc1ccc(Br)cn1	–	–	–	–	104	–
C=C(C)COc1ccc(-c2[nH]ncc2-c2ccccc2OC)c(O)c1	–	–	–	–	106	–
CC1=N/C(=C\c2cc(Br)cc(Br)c2O)C(=O)O1	·	–	·	·	·	·
O=C(NN=Cc1ccccc1Cl)c1ccc(F)cc1	·	–	·	·	·	·
CCc1ccc(OCC(=O)NC(NC(=S)Nc2ccc(Cl)cc2)C(Cl)(Cl)Cl)cc1 (stereo unspecified)	–	–	–	–	102	70
CCOc1cc(/C=N/NC(=O)Cc2ccc(C(F)(F)F)cc2[N+](=O)[O-])c(Br)cc1OC	–	·	–	–	101	100
NC(=O)NN=Cc1c(F)c(F)c(F)c(F)c1F	·	–	·	·	·	·
SMILES	CHOP UPR activ	UCH37 DUB inh	XBP1 UPR activ	CTSL1 counter	CHOP inhibitor	CHOP confirm
CC(C)(C)c1ccc(C2CC2C(=O)N/N=C\c2ccc[nH]2)cc1 (stereo unspecified)	–	·	–	–	104.8	94.9
COc1cc(OC)nc(-n2ncc(Br)c(Br)c2=O)n1	·	–	·	–	111.0	118.5
COc1ccc(C=NNC(=O)c2cccnc2)cc1COc1ccc([N+](=O)[O-])cc1	·	–	·	·	·	·
CCOC(=O)C1(Cc2ccc(Cl)cc2)CCN(Cc2cnc(N)nc2)CC1	–	–	–	–	–	·
COc1ccc(CNC(=O)CC(C)=NNC(=O)Cc2ccc(OC)cc2)cc1	·	–	·	·	·	·
COc1cc(/C=C2\SC(=S)N(NC(=O)c3ccccc3O)C2=O)ccc1O	–	–	–	–	·	·
O=C(Nc1nc(-c2ccccn2)cs1)Nc1ccc(F)cc1F	–	·	–	–	·	·
CCc1c(C)sc(NC(=O)CSc2nc3c(c(C(F)(F)F)n2)CCc2ccccc2-3)c1C#N	–	–	–	–	97	72
Cc1ccccc1NC(=O)CCC(=O)NN=Cc1cccnc1	·	–	·	·	·	·
CCCc1nc(SCC(=O)Nc2ccccc2)c2c(=O)n(C)c(=O)n(C)c2n1	–	–	–	–	99	–
CCn1cc(Cl)c(C(=O)N2N=C(c3ccc4ccccc4c3)CC2c2ccccc2O)n1 (stereo unspecified)	–	–	–	–	97	–
CC1CCc2nc(NC(=O)C3CC3)sc2C1 (stereo unspecified)	–	–	–	–	–	·
CC(/C=C/c1ccc2c(c1)OCO2)=NNC(=O)c1ccc(C)nc1	·	–	·	·	·	·
Cc1ccc(C2C(/C=C3/SC(=S)NC3=O)=C(c3cccs3)Oc3ccccc32)cc1 (stereo unspecified)	–	–	–	–	99	–
O=C(CSCc1ccc(Cl)cc1)N/N=C/c1ccc(OCC(=O)Nc2ccccc2)cc1	–	·	–	–	–	·
COC(=O)/C(=C(/F)Sc1cc(C)c(O)c(C)c1)C(F)(F)F	–	–	–	–	98	118
NC(=O)NN=C(CCCCCCC(=NNC(N)=O)c1ccccc1)c1ccccc1	·	–	·	·	·	·
Cc1ccc(-c2c(C(=O)NN=Cc3cccnc3)nnn2-c2nonc2N)cc1	·	–	·	·	·	·
COc1ccc2c(C)nc(Nc3nc(C)c(C)c(=O)[nH]3)nc2c1	–	–	–	–	99.1	106.2
CC1=C(CO)C(=O)OC([C@@H](C)C2CC[C@H]3C4C[C@H]5O[C@]56[C@@H](O)C=CC(=O)[C@]6(C)C4CC[C@]23C)C1 (stereo partly specified)	·	–	·	–	107	106
CCOc1ccc(-c2nc(N)ncc2Oc2ccccc2Br)c(O)c1	–	–	–	–	106.1	–
CC1CCC(C(C)C)C(OC(=O)COC(=O)c2cc(O)ccc2N)C1 (stereo unspecified)	–	–	–	–	105	109
CC(=NNC(=O)COc1ccccc1)c1cccs1	·	–	·	·	·	·
CC(C)(C)c1ccc(C2CC2C(=O)NN=Cc2ccc[nH]2)cc1 (stereo unspecified)	·	–	·	·	·	·
COc1ccc(-c2cc(C(=O)NN=Cc3cc(OC)c(OC)cc3OC)c3ccccc3n2)cc1	·	–	·	·	·	·
COc1ccc(NS(=O)(=O)c2ccc(O)c(NC(=O)c3cc4c(C)nn(-c5ccc(F)cc5)c4s3)c2)cc1	–	–	–	–	108	115
CCOC(=O)C1=C(C)N=c2sc(=Cc3ccc(OCC(=O)O)cc3)c(=O)n2C1c1ccc(F)cc1 (stereo unspecified)	·	–	·	·	·	·
CCOC(=O)c1c(CC(C)C)csc1NC=O	–	–	–	–	99	–
CCOC(=O)c1ccc2nc(NC(C)=O)sc2c1	·	–	·	–	–	·
COc1cc(/C=N/n2c(SC)nnc(C(C)(C)C)c2=O)ccc1O	–	·	–	–	–	·
